{"data": "Results pooled from the literature", "cell line": "A-375", "read-out": "cell growth or viability", "note": "Each line is one published result; the experiments were not run side by side."}
{"Compound": "COc1cccc2c1C(=O)c1c(O)c3c(c(O)c1C2=O)C[C@@](O)(C(=O)CO)C[C@@H]3O[C@H]1C[C@H](N)[C@H](O)[C@H](C)O1", "setting": "96 h", "IC50": "32.9 nM"}
{"Compound": "C[C@H]1COCCN1c1nc(N2CCOC[C@@H]2C)c2ccc(-c3cccc(C(=O)NCCOCCOCCOCCONC(=O)c4ccc(F)c(F)c4Nc4ccc(I)cc4F)c3)nc2n1", "assay": "WST-1", "setting": "72 h", "IC50": "11600 nM"}
{"Compound": "CN1CCc2c(c3ccccc3n2Cc2ccc(C(=O)NO)cc2)C1", "assay": "CCK-8", "setting": "48 h", "IC50": "14800 nM"}
{"Compound": "CC(C)(C)c1cnc(CSc2cnc(NC(=O)C3CCN(C(=O)CCCCCCCN4Cc5cc6c(cc5C4)C(=O)N(C4CCC(=O)NC4=O)C6=O)CC3)s2)o1 (stereo not drawn)", "assay": "MTT", "IC50": "83.3 nM"}
{"Compound": "Fc1ccccc1Nc1nc(-c2ccncc2)nc2c1CNCC2", "assay": "MTT", "IC50": "> 100000 nM"}
{"Compound": "COc1ccc(-c2ccc3c(N4CCOC[C@@H]4C)nc(N4CCOC[C@@H]4C)nc3n2)cc1COC(=O)CCOCCOCCOCCONC(=O)c1ccc(F)c(F)c1Nc1ccc(I)cc1F", "assay": "WST-1", "setting": "72 h", "IC50": "204 nM"}
{"Compound": "COc1cc(C(=O)c2nc(-c3cccc4[nH]ccc34)c[nH]2)cc2c1OC=CO2", "assay": "MTS", "setting": "72 h", "IC50": "11.5 nM"}
{"Compound": "COc1cccc(Nc2nc(-c3ccncc3)nc3c2CNCC3)c1", "assay": "MTT", "IC50": "37200 nM"}
{"Compound": "COc1cc(C(=O)c2nc(-c3cccc4[nH]cnc34)c[nH]2)cc(OC)c1OC", "assay": "MTS", "setting": "72 h", "IC50": "19.7 nM"}
{"Compound": "CNc1cccc(Nc2nc(-c3ccncc3)nc3c2CNCC3)c1", "assay": "MTT", "IC50": "35200 nM"}
{"Compound": "CC(=O)O[C@H]1C(=O)[C@@]2(C)[C@H]([C@H](OC(=O)c3ccccc3)[C@]3(O)C[C@H](OC(=O)[C@H](O)[C@@H](NC(=O)c4ccccc4)c4ccccc4)C(C)=C1C3(C)C)[C@]1(OC(C)=O)CO[C@@H]1C[C@@H]2O", "assay": "MTS", "setting": "72 h", "IC50": "3 nM"}
{"Compound": "CN1CCC(NC2CCc3[nH]c4c(C(N)=O)ccc(-c5ccccc5Cl)c4c3C2)CC1 (stereo not drawn)", "setting": "96 h", "IC50": "26.8 nM"}
